The subject of series [1] is HCT116 p53^−/− subcutaneous xenograft tumors. Nature of the series: Survival study in subcutaneous xenograft mice. The class given is in vivo, athymic nude mice. Put shortly: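 Nude mice carried s.c. HCT116 p53+/+ or p53−/− xenografts (10^6 cells, 1:1 media/matrigel). At a mean tumor volume of 100 ± 10 mm3 they were randomized. Dosing was i.v. every 3–4 days for 5 cycles: approximately 74 MBq test compound in 100 μL 30% PEG300 vehicle, or vehicle alone. The p53−/− study added a stable-iodine analogue cohort (approx. 80 μg/kg). Weights were taken daily. Endpoints: distress, significant weight loss, tumor >800 mm3, or ulceration >5 mm.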

Series [2] has as its system healthy athymic nude mice. Nature of the series: ^127I-PARPi toxicity study in healthy mice. Particulars: 2.05 mg/kg intravenously. The class given is in vivo.

Molecules are shown by their SMILES.

As to `O=C(c1cccc([127I])c1)N1CCN(C(=O)c2cc(Cc3n[nH]c(=O)c4ccccc34)ccc2F)CC1` [^127I-PARPi], in series [1], the “Effect on overall / median survival compared to vehicle” value is listed as “No significant increase in median survival” and the “Improvement of median survival compared to vehicle control group” value is recorded as “+26%”. The “Median survival (weeks)” value in series [1] (i.v., ^123I-MAPi 74 MBq or ^127I-PARPi approx. 80 μg/kg, every 3–4 days, 5 cycles) is on record as 3.071 weeks. Also, the “Toxicity (immunohistochemical and blood chemistry analysis)” value in series [2] (healthy mice) is recorded as “no toxicity was observed”. In series [2] (vs. vehicle), the “Markers associated with liver toxicity (ALP, ALT, AST)” value was “no significant variation compared to vehicle cohorts”.

Values taken from PMC8686831 (Molecular pharmaceutics, 2021).
